Reference: paper PMC8911105 (Journal of Pharmaceutical Investigation, 2022)
Like-named read-outs stand apart in the source and are kept apart here.

What was measured:
[1] = mice; oral administration; ref Kato et al. [2010]; cited from earlier work
[2] = humans; oral administration; ref Cheah et al. [2017]; cited from earlier work
[3] = assay type: in vivo, rat
Method in brief: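 After four days of 1,25(OH)2D3 pretreatment, rats under ip Zoletil/Rompun (20 mg/kg) had femoral vein and artery cannulated. Aqueous ergothioneine (2 mg/mL) was given at 2 mg/kg IV. Plasma was sampled 0–1,440 min with heparinized-saline replacement. Plasma and urine were diluted 50- and 100-fold with 1% BSA for LC-MS/MS. AUC, CL, Vss and MRT came from non-compartmental analysis. Kp fold change was exogenous over basal Kp.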

[4] = Basal level of endogenous ergothioneine in plasma, urine and tissues; assay type: in vivo, rat; conditions: for Decrease in Kp of basal endogenous ergothioneine after 1,25(OH)2D3 pretreatment: treated vs control
Method in brief: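 Rats got 1,25(OH)2D3 2.56 nmol/kg/day for four days, with no ergothioneine given. Tail-vein blood (0.3 mL) was drawn 30 min before each dose and at the same time on days 5–6. Urine was collected over 24 h from day 5 to 6, and seven tissues were taken on day 6. LC-MS/MS was run with a 2–10,000 ng/mL calibration (LLOQ 2 ng/mL). n = 5 control, 6 treated; means ± SD; unpaired two-tailed t-test.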

[5] = Body weight of rats during 1,25; assay type: in vivo, rat; conditions: after pretreatment with 1,25(OH)2D3 2.56 nmol/kg/day for four days
[6] = test system: rat OCTN1 (rOCTN1); assay: RT-qPCR of rOCTN1 mRNA expression in organs of 1,25; assay type: in vivo; conditions: for Decrease in rOCTN1 mRNA expression level compared to control rats: 2.56 nmol/kg/day i.p. for four days, normalized to GAPDH
[7] = 2 mg/kg IV, 1,25(OH)2D3-treated rats
[8] = brain, 1,25(OH)2D3-treated rats
[9] = heart, 1,25(OH)2D3-treated rats
[10] = kidney, 1,25(OH)2D3-treated rats
[11] = muscle, 1,25(OH)2D3-treated rats
[12] = spleen, 1,25(OH)2D3-treated rats

## C[N+](C)(C)[C@@H](Cc1c[nH]c(=S)[nH]1)C(=O)[O-] [ergothioneine, l-ergothioneine]
[1]
  Urinary recovery of ergothioneine: < 4%
[2]
  Urinary recovery of ergothioneine: < 4%
[3]; [7]
  CL: 1.894 ± 0.733 mL/min/kg
  MRT: 33.50 ± 20.07 h
  Urinary recovery of ergothioneine within 24 h: 1.08%
  Vss: 3.298 ± 0.959 L/kg
[3]; 2 mg/kg IV, 1,25(OH)2D3-treated rats (n = 6)
  AUC∞: 1198 ± 457 µg·min/mL
[3]; 2 mg/kg IV, control rats
  CL: 3.729 ± 1.734 mL/min/kg
  MRT: 27.11 ± 17.31 h
  Urinary recovery of ergothioneine within 24 h: 3.89%
  Vss: 4.82 ± 1.291 L/kg
[3]; 2 mg/kg IV, control rats (n = 7)
  AUC∞: 647.5 ± 327.5 µg·min/mL
[3]; 2 mg/kg IV, treated vs control
  Decrease in total clearance in 1,25(OH)2D3-treated rats: 49%
  Increase in AUC∞ in 1,25(OH)2D3-treated rats: 85%
[3]; [8]
  Tissue partition coefficient (Kp), IV exogenous ergothioneine: 2.909 ± 0.448
[3]; brain, control rats
  Tissue partition coefficient (Kp), IV exogenous ergothioneine: 4.799 ± 1.199
[3]; [9]
  Tissue partition coefficient (Kp), IV exogenous ergothioneine: 39.88 ± 10.04
[3]; heart, control rats
  Tissue partition coefficient (Kp), IV exogenous ergothioneine: 81.04 ± 37.23
[3]; kidney, 1,25(OH)2D3-treated group
  Fold change of Kp (exogenous versus endogenous basal): 3.70 fold
[3]; [10]
  Tissue partition coefficient (Kp), IV exogenous ergothioneine: 76.12 ± 47.89
[3]; kidney, control group
  Fold change of Kp (exogenous versus endogenous basal): 3.13 fold
[3]; kidney, control rats
  Tissue partition coefficient (Kp), IV exogenous ergothioneine: 190.7 ± 59.4
[3]; liver, 1,25(OH)2D3-treated rats (n = 6), 24 h after 2 mg/kg IV
  Tissue partition coefficient (Kp), IV exogenous ergothioneine: 237.3 ± 82.8
[3]; liver, control rats (n = 5), 24 h after 2 mg/kg IV
  Tissue partition coefficient (Kp), IV exogenous ergothioneine: 407.8 ± 113.9
[3]; lung, 1,25(OH)2D3-treated rats
  Tissue partition coefficient (Kp), IV exogenous ergothioneine: 38.61 ± 8.48
[3]; lung, control rats
  Tissue partition coefficient (Kp), IV exogenous ergothioneine: 57.37 ± 14.60
[3]; [11]
  Tissue partition coefficient (Kp), IV exogenous ergothioneine: 10.25 ± 3.90
[3]; muscle, control rats
  Tissue partition coefficient (Kp), IV exogenous ergothioneine: 19.43 ± 8.95
[3]; [12]
  Tissue partition coefficient (Kp), IV exogenous ergothioneine: 21.89 ± 2.34
[3]; spleen, control rats
  Tissue partition coefficient (Kp), IV exogenous ergothioneine: 70.56 ± 17.46
[4]; 1,25(OH)2D3-treated group
  Cumulative amount of ergothioneine excreted in urine for 24 h (basal, endogenous): 1880 ng
[4]; 1,25(OH)2D3-treated group, third day to sixth day of pretreatment
  Basal plasma level of endogenous ergothioneine compared with control: significantly increased
[4]; [8]
  Tissue partition coefficient (Kp), basal endogenous ergothioneine: 1.587 ± 0.929
[4]; brain, control rats
  Tissue partition coefficient (Kp), basal endogenous ergothioneine: 3.585 ± 0.447
[4]; control group
  Cumulative amount of ergothioneine excreted in urine for 24 h (basal, endogenous): 3858 ng
[4]; [9]
  Tissue partition coefficient (Kp), basal endogenous ergothioneine: 22.25 ± 15.27
[4]; heart, control rats
  Tissue partition coefficient (Kp), basal endogenous ergothioneine: 34.59 ± 7.01
[4]; [10]
  Tissue partition coefficient (Kp), basal endogenous ergothioneine: 20.56 ± 11.88
[4]; kidney, control rats
  Tissue partition coefficient (Kp), basal endogenous ergothioneine: 60.85 ± 10.93
[4]; kidneys
  Decrease in Kp of basal endogenous ergothioneine after 1,25(OH)2D3 pretreatment: 66.2%
[4]; liver, 1,25(OH)2D3-treated rats (n = 6)
  Tissue partition coefficient (Kp), basal endogenous ergothioneine: 106.7 ± 62.3
[4]; liver, control rats (n = 5)
  Tissue partition coefficient (Kp), basal endogenous ergothioneine: 224.4 ± 53.9
[4]; liver
  Decrease in Kp of basal endogenous ergothioneine after 1,25(OH)2D3 pretreatment: 52.4%
[4]; lung, 1,25(OH)2D3-treated rats
  Tissue partition coefficient (Kp), basal endogenous ergothioneine: 17.75 ± 11.47
[4]; lung, control rats
  Tissue partition coefficient (Kp), basal endogenous ergothioneine: 30.67 ± 6.68
[4]; [11]
  Tissue partition coefficient (Kp), basal endogenous ergothioneine: 4.471 ± 3.279
[4]; muscle, control rats
  Tissue partition coefficient (Kp), basal endogenous ergothioneine: 8.385 ± 1.141
[4]; muscle
  Decrease in Kp of basal endogenous ergothioneine after 1,25(OH)2D3 pretreatment: 46.7%
[4]; [12]
  Tissue partition coefficient (Kp), basal endogenous ergothioneine: 15.22 ± 7.87
[4]; spleen, control rats
  Tissue partition coefficient (Kp), basal endogenous ergothioneine: 42.50 ± 14.19
[4]; spleen
  Decrease in Kp of basal endogenous ergothioneine after 1,25(OH)2D3 pretreatment: 64.2%

## C=C1/C(=C\C=C2/CCC[C@]3(C)[C@@H]([C@H](C)CCCC(C)(C)O)CC[C@@H]23)C[C@@H](O)C[C@@H]1O [1,25(OH)2D3, 1α,25-dihydroxyvitamin D3]
[5]
  Weight gain compared with control rats: significantly lower
[6]; brain
  Decrease in rOCTN1 mRNA expression level compared to control rats: 27%
[6]; kidney
  Decrease in rOCTN1 mRNA expression level compared to control rats: 77%
[6]; other tissues, such as the liver, spleen, and heart
  Change in rOCTN1 mRNA levels: no significant changes
